Laboratory results from ChEMBL document CHEMBL1806473, “Structure-based optimization of click-based histone deacetylase inhibitors” (Eur J Med Chem, 2011).

Tests used:
CCRF-CEM [1] = assay: Antiproliferative activity against human CCRF-CEM cells by SRB assay; assay type: functional
Procedure, shortened: (§1)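 Tested in the NCI in vitro human tumor cell line screen, run by the National Cancer Institute. Each compound was given at five concentrations (100, 10, 1.0, 0.1 and 0.01 μM). GI50 is the drug concentration that reduces growth of treated cells to half that of control cells during drug incubation, judged from the SRB signal.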

K562 [2] = assay: Antiproliferative activity against human K562 cells by SRB assay; assay type: functional; procedure, shortened: as §1
SR = assay: Antiproliferative activity against human SR cells by SRB assay; assay type: functional
Procedure, shortened: (§2)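 Cell growth was tested in the NIH in vitro disease-oriented human tumor cell line screen, which NCI ran for these compounds. Compounds were tested at five concentrations (100, 10, 1.0, 0.1 and 0.01 μM), and growth was read by SRB signal. GI50 is the drug concentration that reduces growth of treated cells to half that of control cells during drug incubation.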

EKVX = assay: Antiproliferative activity against human EKVX cells by SRB assay; assay type: functional; procedure, shortened: as §1
HOP-92 [3] = assay: Antiproliferative activity against human HOP92 cells by SRB assay; assay type: functional; procedure, shortened: as §1
NCI-H226 [4] = assay: Antiproliferative activity against human NCI-H226 cells by SRB assay; assay type: functional; procedure, shortened: as §1
NCI-H23 [5] = assay: Antiproliferative activity against human NCI-H23 cells by SRB assay; assay type: functional; procedure, shortened: as §1
NCI-H460 [6] = assay: Antiproliferative activity against human NCI-H460 cells by SRB assay; assay type: functional; procedure, shortened: as §1
NCI-H522 = assay: Antiproliferative activity against human NCI-H522 cells by SRB assay; assay type: functional; procedure, shortened: as §1
COLO 205 = assay: Antiproliferative activity against human COLO205 cells by SRB assay; assay type: functional; procedure, shortened: as §1
HCT-116 = assay: Antiproliferative activity against human HCT116 cells by SRB assay; assay type: functional; procedure, shortened: as §1
HCT-15 = assay: Antiproliferative activity against human HCT15 cells by SRB assay; assay type: functional; procedure, shortened: as §1
HT-29 = assay: Antiproliferative activity against human HT-29 cells by SRB assay; assay type: functional; procedure, shortened: as §1
SW-620 [7] = assay: Antiproliferative activity against human SW620 cells by SRB assay; assay type: functional; procedure, shortened: as §2
SF-295 = assay: Antiproliferative activity against human SF295 cells by SRB assay; assay type: functional; procedure, shortened: as §1
SNB-19 = assay: Antiproliferative activity against human SNB19 cells by SRB assay; assay type: functional; procedure, shortened: as §1
U-251 = assay: Antiproliferative activity against human U251 cells by SRB assay; assay type: functional; procedure, shortened: as §2
LOX IMVI [8] = assay: Antiproliferative activity against human LOXIMVI cells by SRB assay; assay type: functional; procedure, shortened: as §1
M14 [9] = assay: Antiproliferative activity against human M14 cells by SRB assay; assay type: functional; procedure, shortened: as §1
SK-MEL-2 = assay: Antiproliferative activity against human SK-MEL-2 cells by SRB assay; assay type: functional; procedure, shortened: as §1
SK-MEL-28 [10] = assay: Antiproliferative activity against human SK-MEL-28 cells by SRB assay; assay type: functional; procedure, shortened: as §1
UACC-257 = assay: Antiproliferative activity against human UACC257 cells by SRB assay; assay type: functional; procedure, shortened: as §2
IGROV-1 [11] = assay: Antiproliferative activity against human IGROV1 cells by SRB assay; assay type: functional; procedure, shortened: as §1
OVCAR-3 = assay: Antiproliferative activity against human OVCAR3 cells by SRB assay; assay type: functional; procedure, shortened: as §1
OVCAR-4 [12] = assay: Antiproliferative activity against human OVCAR4 cells by SRB assay; assay type: functional; procedure, shortened: as §1
OVCAR-8 [13] = assay: Antiproliferative activity against human OVCAR8 cells by SRB assay; assay type: functional; procedure, shortened: as §1
RXF 393 = assay: Antiproliferative activity against human RXF393 cells by SRB assay; assay type: functional; procedure, shortened: as §1
TK-10 = assay: Antiproliferative activity against human TK10 cells by SRB assay; assay type: functional; procedure, shortened: as §2
UO-31 = assay: Antiproliferative activity against human UO31 cells by SRB assay; assay type: functional; procedure, shortened: as §2
DU-145 = assay: Antiproliferative activity against human DU145 cells by SRB assay; assay type: functional; procedure, shortened: as §1
MCF7 [14] = assay: Antiproliferative activity against human MCF7 cells by SRB assay; assay type: functional; procedure, shortened: as §1
MDA-MB-231 = assay: Antiproliferative activity against human MDA-MB-231 cells by SRB assay; assay type: functional; procedure, shortened: as §1
[15] = Antiproliferative activity against human Hs 578T cells by SRB assay; assay type: functional; procedure, shortened: as §1
T47D [16] = assay: Antiproliferative activity against human T47D cells by SRB assay; assay type: functional; procedure, shortened: as §2
CCRF-CEM [17] = assay: Cytotoxicity against human CCRF-CEM cells; assay type: cell-based
HL-60(TB) = assay: Cytotoxicity against human HL-60(TB) cells; assay type: cell-based
K562 [18] = assay: Cytotoxicity against human K562 cells; assay type: cell-based
MOLT-4 = assay: Cytotoxicity against human MOLT4 cells; assay type: cell-based
HOP-92 [19] = assay: Cytotoxicity against human HOP92 cells; assay type: cell-based
NCI-H226 [20] = assay: Cytotoxicity against human NCI-H226 cells; assay type: cell-based
NCI-H23 [21] = assay: Cytotoxicity against human NCI-H23 cells; assay type: cell-based
NCI-H322M = assay: Cytotoxicity against human NCI-H322M cells; assay type: cell-based
NCI-H460 [22] = assay: Cytotoxicity against human NCI-H460 cells; assay type: cell-based
KM12 = assay: Cytotoxicity against human KM12 cells; assay type: cell-based
SW-620 [23] = assay: Cytotoxicity against human SW620 cells; assay type: cell-based
Procedure, shortened: (§3)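 Screened by NCI in its in vitro disease-oriented human tumour cell line panel. Compounds tested at five concentrations (100, 10, 1.0, 0.1 and 0.01 μM). Growth read by sulforhodamine B (SRB) signal. GI50 is the concentration reducing growth of treated cells to half that of control cells during the drug incubation.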

LOX IMVI [24] = assay: Cytotoxicity against human LOXIMVI cells; assay type: cell-based
M14 [25] = assay: Cytotoxicity against human M14 cells; assay type: cell-based
MDA-MB-435 = assay: Cytotoxicity against human MDA-MB-435 cells; assay type: cell-based
SK-MEL-28 [26] = assay: Cytotoxicity against human SK-MEL-28 cells; assay type: cell-based
SK-MEL-5 = assay: Cytotoxicity against human SK-MEL-5 cells; assay type: cell-based
UACC-62 = assay: Cytotoxicity against human UACC62 cells; assay type: cell-based; procedure, shortened: as §3
IGROV-1 [27] = assay: Cytotoxicity against human IGROV1 cells; assay type: cell-based
OVCAR-4 [28] = assay: Cytotoxicity against human OVCAR4 cells; assay type: cell-based
OVCAR-8 [29] = assay: Cytotoxicity against human OVCAR8 cells; assay type: cell-based
SK-OV-3 = assay: Cytotoxicity against human SKOV3 cells; assay type: cell-based
786-0 = assay: Cytotoxicity against human 786-0 cells; assay type: cell-based
A498 = assay: Cytotoxicity against human A498 cells; assay type: cell-based
ACHN = assay: Cytotoxicity against human ACHN cells; assay type: cell-based
CAKI-1 = assay: Cytotoxicity against human Caki1 cells; assay type: cell-based
SN12C = assay: Cytotoxicity against human SN12C cells; assay type: cell-based; procedure, shortened: as §3
PC-3 = assay: Cytotoxicity against human PC3 cells; assay type: cell-based
MCF7 [30] = assay: Cytotoxicity against human MCF7 cells; assay type: cell-based
[31] = Cytotoxicity against human Hs 578T cells; assay type: cell-based
BT-549 = assay: Cytotoxicity against human BT549 cells; assay type: cell-based
T47D [32] = assay: Cytotoxicity against human T47D cells; assay type: cell-based; procedure, shortened: as §3

## O=C(/C=C/c1cn(C(/C=C/c2ccccc2)Cc2ccccc2)nn1)NO (stereo not given)
CCRF-CEM [1]
  GI50: 320 nM
K562 [2]
  GI50: 1050 nM
SR
  GI50: 624 nM
EKVX
  GI50: 1460 nM
HOP-92 [3]
  GI50: 1080 nM
NCI-H226 [4]
  GI50: 2440 nM
NCI-H23 [5]
  GI50: 1510 nM
NCI-H460 [6]
  GI50: 1040 nM
NCI-H522
  GI50: 386 nM
COLO 205
  GI50: 1100 nM
HCT-116
  GI50: 382 nM
HCT-15
  GI50: 1590 nM
HT-29
  GI50: 547 nM
SW-620 [7]
  GI50: 892 nM
SF-295
  GI50: 291 nM
SNB-19
  GI50: 2000 nM
U-251
  GI50: 948 nM
LOX IMVI [8]
  GI50: 521 nM
M14 [9]
  GI50: 1180 nM
SK-MEL-2
  GI50: 1890 nM
SK-MEL-28 [10]
  GI50: 1300 nM
UACC-257
  GI50: 1680 nM
IGROV-1 [11]
  GI50: 836 nM
OVCAR-3
  GI50: 1160 nM
OVCAR-4 [12]
  GI50: 1750 nM
OVCAR-8 [13]
  GI50: 630 nM
RXF 393
  GI50: 1210 nM
TK-10
  GI50: 827 nM
UO-31
  GI50: 650 nM
DU-145
  GI50: 1080 nM
MCF7 [14]
  GI50: 1210 nM
MDA-MB-231
  GI50: 2210 nM
[15]
  GI50: 934 nM
T47D [16]
  GI50: 411 nM
CCRF-CEM [17]
  LC50: > 100000 nM
HL-60(TB)
  LC50: > 100000 nM
K562 [18]
  LC50: > 100000 nM
MOLT-4
  LC50: > 100000 nM
HOP-92 [19]
  LC50: 11600 nM
NCI-H226 [20]
  LC50: 46800 nM
NCI-H23 [21]
  LC50: 8680 nM
NCI-H322M
  LC50: 46700 nM
NCI-H460 [22]
  LC50: 27200 nM
KM12
  LC50: 34200 nM
SW-620 [23]
  LC50: 13600 nM
LOX IMVI [24]
  LC50: 4620 nM
M14 [25]
  LC50: 16500 nM
MDA-MB-435
  LC50: 15700 nM
SK-MEL-28 [26]
  LC50: 9400 nM
SK-MEL-5
  LC50: 5300 nM
UACC-62
  LC50: 6340 nM
IGROV-1 [27]
  LC50: 8180 nM
OVCAR-4 [28]
  LC50: 61600 nM
OVCAR-8 [29]
  LC50: > 100000 nM
SK-OV-3
  LC50: 13300 nM
786-0
  LC50: 6450 nM
A498
  LC50: 5460 nM
ACHN
  LC50: 13700 nM
CAKI-1
  LC50: 6250 nM
SN12C
  LC50: > 100000 nM
PC-3
  LC50: > 100000 nM
MCF7 [30]
  LC50: 93200 nM
[31]
  LC50: 74600 nM
BT-549
  LC50: > 100000 nM
T47D [32]
  LC50: 61700 nM
